In PubChem BioAssay:
The source made the active and inactive calls.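 How the source made its calls, unless noted: active means inhibition of the reporter signal at or above 50%; inactive means inhibition below 50%.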

How the values were obtained:
[1] = inhibitors of TNFa-induced NFkB p65 translocation, primary screen, imaging, HUVEC, MLSMR starter and 10KST1 sets (AID 438;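 active means inhibition above 20% together with a positive visual image hit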;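 further: compound added about 3h40 before a 20 min TNFalpha stimulation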;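 on inhibition: signal is the nuclear over cytoplasmic p65 intensity ratio per well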); details: HUVEC TNFa-induced p65 nuclear translocation; cell count: measured here: nuclei count (cytotoxicity indicator), at 2.08 µM; inhibition: at 2 µM, stronger effect = higher value, 0% TNFa-plus-vehicle, 100% no-TNFa wells
[2] = reduction of polyQ htt aggregates in cells – imaging, exon1htt(103Q)mCFP cells, high-content imaging, primary screen (AID 483;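 active means visual image review flags a hit and inhibition of aggregation exceeds 20%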;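 further: compound exposure lasted 3 days before fixation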;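 on nuclei count: percent of the per-plate median nuclei count of sample wells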); details: exon1htt(103Q)mCFP cell line, aggregate imaging, at 2 µM; inhibition of aggregation: stronger effect = higher value; nuclei count: measured here: cell count, toxicity
[3] = endothelial E-selectin expression blockers – imaging, HUVEC, immunofluorescence, MLSMR starter and 10KST1 sets, primary screen (AID 487;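 active means visually confirmed hit in the image check and inhibition above 20%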;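 on inhibition: signal is fraction of cell area covered by stained E-selectin grains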;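 on nuclei count: 100% = median nuclei count of all wells on the same plate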); details: HUVEC TNFalpha-induced E-selectin immunofluorescence imaging, at 2 µM; inhibition: stronger effect = higher value; nuclei count: measured here: cell number, toxicity
[4] = target: Voltage-gated potassium channel subunit beta-2 (Rattus norvegicus) (UniProt P62483); experiment: inhibitors of rat Kvbeta2 reductase activity – biochemical, NADPH fluorescence, primary screen (AID 622;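 active means fluorescence slope higher than the sample average by over 3 SD, cut at about -0.22 in these data, passing the limit was not always enough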;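 further: slope of raw intensity against log time taken from 70 to 1610 s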); details: recombinant KvBeta, 4-cyanobenzaldehyde reduction, at 10 µM, stronger effect = higher value
[5] = target: Voltage-gated potassium channel subunit beta-2 (Rattus norvegicus) (UniProt P62483); experiment: enhancers of rat Kvbeta2 NADPH turnover – biochemical, NADPH fluorescence, primary screen (AID 623;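 active means NADPH fluorescence slope more negative than the mean of all samples by about 3 SD, 99.7% confidence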;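 further: fluorescence intensity change per second fitted from 20 to 320 s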); details: Recombinant KvBeta, NADPH fluorescence decrease slope, 10 min; at 10 µM; stronger effect = lower value
[6] = target: Alpha-2C adrenergic receptor (Homo sapiens) (UniProt P18825); experiment: compounds altering alpha2C-coupled GIRK flux – cell-based, HEK293 alpha2C/GIRK1/2, thallium flux, primary screen (AID 624;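 active means fluorescence slope after compound addition differing from the mean of all screened samples at 99.7% confidence, in either direction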;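 further: slope of fluorescence ratio to pre-addition baseline per second over 15 to 24 s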); details: thallium flux BTC fluorescence, at 10 µM, actives lie on both sides
[7] = inhibitors of larval lipid processing in zebrafish, primary screen, whole organism, PED6 fluorescence, gall bladder and intestine (AID 686;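 active means a full or partial loss of lipid-probe fluorescence in the fish gall bladder, intestine or both, judged by eye; inactive means no fluorescence loss, or compound toxic to the fish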;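 further: larvae 5 to 7 days old with five fish per well; signal comes from phospholipase A2 cleavage of quenched PED6 carried via bile; overnight exposure to compound and PED6 before scoring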); details: Zebrafish larvae PED6 lipid processing, fluorescence scoring; screened at 20 µM (by protocol)
Outline: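 system = live zebrafish larvae aged 5-7 days, whole organism | probe or stimulus = ingested quenched lipid PED6 at 100 nM | doses = 20 µM single dose | timing = overnight exposure | detection = fluorescence microscopy with visual scoring of gall bladder and intestine | read-out = visual per-well fluorescence inhibition score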

[8] = TLR3 IRF3 reporter activation blockers – cell-based, poly I:C stimulus, luciferase, 10K MLSCN set, primary screen (AID 602277); details: HEK293-TLR3 RL24 IRF3 luciferase reporter, at 10 µM, stronger effect = higher value
[9] = target: Muscarinic acetylcholine receptor M4 (Homo sapiens) (UniProt P08173); experiment: M4-linked GIRK flux change, two-sided – cell-based, HEK293 M4/GIRK, thallium flux, BTC-AM, M4 allosteric agonist project, primary screen (AID 625;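 active means fluorescence slope after compound addition differing from the mean of all tested samples at 99.7% confidence, mostly higher but some lower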;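 further: thallium influx through GIRK channels coupled to M4 in HEK293 cells with BTC-AM dye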); details: at 10 µM, actives lie on both sides
Outline: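 Material – HEK293 cells with M4 receptor and GIRK channels · Buffer or medium – pH 7.3 thallium assay buffer · Doses – one dose, 10 µM final · Timing – cells overnight at 37 °C, BTC-AM loading 1 h, reads 2 min total · Measured by – kinetic fluorescence with BTC-AM dye · Controls – carbachol and DMSO controls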

[10] = blockers of RIG-like receptor reporter activation – cell-based, Sendai virus stimulus, luciferase, 10K MLSCN set, TLR/RLR signaling modifier project, primary screen (AID 602276;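 active means inhibition at or above 50% at 10 µM; inactive means inhibition below 50%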;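 further: firefly luciferase from ISG56 promoter only with Renilla not read in this screen; 0% = Sendai virus plus DMSO and 100% = medium plus DMSO without virus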); details: HEK293 RL24 IRF3 luciferase reporter, at 10 µM, stronger effect = higher value

Muscarinic acetylcholine receptor M4 (Homo sapiens), sequence (P08173 whole entry, looked up): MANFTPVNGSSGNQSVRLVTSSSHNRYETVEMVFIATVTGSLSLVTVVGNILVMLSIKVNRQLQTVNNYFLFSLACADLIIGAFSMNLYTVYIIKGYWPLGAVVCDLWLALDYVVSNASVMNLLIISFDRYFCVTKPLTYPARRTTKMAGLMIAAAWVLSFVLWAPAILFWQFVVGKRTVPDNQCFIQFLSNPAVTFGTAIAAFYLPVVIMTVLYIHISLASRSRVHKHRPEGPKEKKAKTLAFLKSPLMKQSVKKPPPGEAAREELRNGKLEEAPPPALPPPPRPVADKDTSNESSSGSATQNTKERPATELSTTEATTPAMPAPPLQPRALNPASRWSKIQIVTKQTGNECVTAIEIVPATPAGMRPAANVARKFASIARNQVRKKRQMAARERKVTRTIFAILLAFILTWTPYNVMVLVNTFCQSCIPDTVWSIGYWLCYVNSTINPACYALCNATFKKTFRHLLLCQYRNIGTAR
Voltage-gated potassium channel subunit beta-2 (Rattus norvegicus), sequence (P62483 whole entry, looked up): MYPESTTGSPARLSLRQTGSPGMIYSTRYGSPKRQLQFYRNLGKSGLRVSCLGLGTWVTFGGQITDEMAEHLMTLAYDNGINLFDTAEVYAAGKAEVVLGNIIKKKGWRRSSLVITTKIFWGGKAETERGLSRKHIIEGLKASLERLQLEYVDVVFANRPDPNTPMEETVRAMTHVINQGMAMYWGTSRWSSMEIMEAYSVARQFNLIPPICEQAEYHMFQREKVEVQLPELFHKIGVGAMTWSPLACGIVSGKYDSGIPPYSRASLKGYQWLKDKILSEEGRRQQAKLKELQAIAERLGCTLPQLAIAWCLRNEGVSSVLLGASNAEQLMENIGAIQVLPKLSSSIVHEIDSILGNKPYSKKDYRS
Alpha-2C adrenergic receptor (Homo sapiens), sequence (P18825 whole entry, looked up): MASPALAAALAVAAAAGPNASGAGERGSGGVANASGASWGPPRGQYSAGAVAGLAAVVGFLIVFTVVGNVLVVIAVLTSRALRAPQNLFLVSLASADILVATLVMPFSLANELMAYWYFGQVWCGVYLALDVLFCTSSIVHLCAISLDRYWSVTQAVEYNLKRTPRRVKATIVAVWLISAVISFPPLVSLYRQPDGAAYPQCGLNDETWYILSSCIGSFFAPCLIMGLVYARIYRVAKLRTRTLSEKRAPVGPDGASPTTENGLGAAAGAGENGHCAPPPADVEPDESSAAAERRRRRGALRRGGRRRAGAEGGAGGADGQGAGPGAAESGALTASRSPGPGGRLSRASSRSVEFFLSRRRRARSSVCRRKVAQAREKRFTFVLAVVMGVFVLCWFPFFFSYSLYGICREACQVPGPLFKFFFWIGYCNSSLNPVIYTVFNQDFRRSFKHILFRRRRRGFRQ

SMILES	cell count [1]	inhibition [1]	inhibition of aggregation [2]	nuclei count [2] [%]	inhibition [3]	nuclei count [3] [%]	fluorescence slope [4]	NADPH fluorescence slope [5]	slope [6]	outcome [7]	inhibition [8]	fluorescence slope [9]	inhibition [10]
CC(C)CN(CC(C)C)c1nc(N)c(C#N)c(CC#N)c1C#N	326	-7% (inactive)	9% (inactive)	102	-60.7% (inactive)	120	-0.318 (inactive)	-5e-05 (inactive)	0.00502 (inactive)	inactive	62.5% (active)		
Cc1c(NC(=O)C(C)OC(=O)COc2cccc3c2OC(C)(C)C3)c(=O)n(-c2ccccc2)n1C (configuration not stated)	652	-11.6% (inactive)	-3.5% (inactive)	129	-45.4% (inactive)	122	-0.59 (inactive)	-7.7e-05 (inactive)			14.8% (inactive)	0.00305 (inactive)	4.56% (inactive)
CCCCN(Cc1cc2cc(OC)ccc2[nH]c1=O)C(=O)COc1ccccc1	348	4.3% (inactive)	-1.9% (inactive)	117	-53.3% (inactive)	125	-0.505 (inactive)	-5e-05 (inactive)			13.1% (inactive)	0.00376 (inactive)	7.27% (inactive)
NC1=NC(c2ccc(Br)cc2)n2c(nc3ccccc32)N1 (configuration not stated)	779	4.8% (inactive)	-6.6% (inactive)	105	-44.9% (inactive)	106	-0.556 (inactive)	-1.5e-06 (inactive)			25% (inactive)	0.00498 (inactive)	17.6% (inactive)
COc1cccc(-n2nnnc2SCC(=O)NCc2ccco2)c1	423	-3.3% (inactive)	-7.7% (inactive)	94	-44.9% (inactive)	128	-0.548 (inactive)	-2.6e-05 (inactive)			21.4% (inactive)	0.00522 (inactive)	19.3% (inactive)
COc1ccc(C2C(C#N)=C(C)NC3=C2C(=O)CC(C)(C)C3)c(OC)c1 (configuration not stated)	252	-8% (inactive)	19.6% (inactive)	70.9	31.4% (inactive)	96	-0.463 (inactive)	-4.1e-06 (inactive)			18.9% (inactive)	0.00543 (inactive)	15.1% (inactive)
CCOc1ccccc1C1CC(=O)NC(SCC)=C1C#N (configuration not stated)	465	-13% (inactive)	18.7% (inactive)	84.4	-10% (inactive)	130	-0.326 (inactive)	-7.3e-05 (inactive)			17.5% (inactive)	0.00457 (inactive)	9.15% (inactive)
